Laboratory results from ChEMBL document CHEMBL4229390, “Structure-guided evolution of a 2-phenyl-4-carboxyquinoline chemotype into PPARα selective agonists: New leads for oculovascular conditions” (Bioorg Med Chem Lett, 2018).
Calls of active or inactive are those of the source. No cut-off for these calls is given here.

Legend:
[1] = biological target: T1, Peroxisome proliferator-activated receptor alpha (Homo sapiens) (UniProt Q07869); assay: Agonist activity at human PPARalpha at 5 uM after 22 to 24 hrs by luciferase reporter gene assay
T1 sequence (whole entry): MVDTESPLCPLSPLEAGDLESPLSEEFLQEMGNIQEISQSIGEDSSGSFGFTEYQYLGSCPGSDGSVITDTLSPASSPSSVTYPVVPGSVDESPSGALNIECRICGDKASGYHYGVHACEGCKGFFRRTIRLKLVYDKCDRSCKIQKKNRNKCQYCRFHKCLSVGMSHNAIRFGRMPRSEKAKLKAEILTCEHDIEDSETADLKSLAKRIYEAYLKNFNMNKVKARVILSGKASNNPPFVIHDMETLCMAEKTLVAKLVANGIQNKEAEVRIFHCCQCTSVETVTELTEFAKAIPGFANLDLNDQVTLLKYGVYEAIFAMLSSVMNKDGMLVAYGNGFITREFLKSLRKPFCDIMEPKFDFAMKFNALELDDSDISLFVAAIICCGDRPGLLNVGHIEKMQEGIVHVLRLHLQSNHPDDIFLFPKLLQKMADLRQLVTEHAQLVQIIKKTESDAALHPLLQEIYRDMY
How it was run: (§1)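 hPPARα luciferase reporter cells; read-out via oxyluciferin production. […] Fold-induction over DMSO control ± S.E. (n = 3), single experiment.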

[2] = biological target: T1, Peroxisome proliferator-activated receptor alpha (Homo sapiens); assay: Agonist activity at human PPARalpha at 10 uM after 22 to 24 hrs by luciferase reporter gene assay; how it was run: as §1
[3] = biological target: T2, Peroxisome proliferator-activated receptor alpha (Homo sapiens, UniProt Q07869); assay: Agonist activity at human PPARalpha after 22 to 24 hrs by luciferase reporter gene assay
T2 sequence (Q07869 whole entry): T1 sequence (whole entry)
How it was run: (§2)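 Human PPAR luciferase reporter cell lines; luciferase read-out through oxyluciferin production. 10-point dose-response in triplicate, single experiment, giving EC50.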

[4] = biological target: T1, Peroxisome proliferator-activated receptor alpha (Homo sapiens); assay: Agonist activity at human PPARalpha after 22 to 24 hrs by luciferase reporter gene assay relative to GW590735; how it was run: as §2
[5] = biological target: T3, Peroxisome proliferator-activated receptor delta (Homo sapiens, UniProt Q03181); assay: Agonist activity at human PPARdelta after 22 to 24 hrs by luciferase reporter gene assay
T3 sequence (Q03181 whole entry): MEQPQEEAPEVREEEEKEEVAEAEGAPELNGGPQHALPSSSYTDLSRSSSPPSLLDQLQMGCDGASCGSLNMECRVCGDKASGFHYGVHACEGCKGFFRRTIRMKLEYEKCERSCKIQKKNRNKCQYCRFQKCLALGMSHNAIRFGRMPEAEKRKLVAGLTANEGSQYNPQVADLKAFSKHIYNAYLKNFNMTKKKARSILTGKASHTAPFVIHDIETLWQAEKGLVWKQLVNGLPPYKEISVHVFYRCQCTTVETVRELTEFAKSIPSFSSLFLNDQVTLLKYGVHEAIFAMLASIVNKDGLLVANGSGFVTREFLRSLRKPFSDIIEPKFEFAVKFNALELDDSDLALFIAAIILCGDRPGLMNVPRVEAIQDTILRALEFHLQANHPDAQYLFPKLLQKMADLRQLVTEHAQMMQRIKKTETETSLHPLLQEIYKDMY

[6] = biological target: T4, Peroxisome proliferator-activated receptor gamma (Homo sapiens, UniProt P37231); assay: Agonist activity at human PPARgamma after 22 to 24 hrs by luciferase reporter gene assay; how it was run: as §2
T4 sequence (P37231 whole entry): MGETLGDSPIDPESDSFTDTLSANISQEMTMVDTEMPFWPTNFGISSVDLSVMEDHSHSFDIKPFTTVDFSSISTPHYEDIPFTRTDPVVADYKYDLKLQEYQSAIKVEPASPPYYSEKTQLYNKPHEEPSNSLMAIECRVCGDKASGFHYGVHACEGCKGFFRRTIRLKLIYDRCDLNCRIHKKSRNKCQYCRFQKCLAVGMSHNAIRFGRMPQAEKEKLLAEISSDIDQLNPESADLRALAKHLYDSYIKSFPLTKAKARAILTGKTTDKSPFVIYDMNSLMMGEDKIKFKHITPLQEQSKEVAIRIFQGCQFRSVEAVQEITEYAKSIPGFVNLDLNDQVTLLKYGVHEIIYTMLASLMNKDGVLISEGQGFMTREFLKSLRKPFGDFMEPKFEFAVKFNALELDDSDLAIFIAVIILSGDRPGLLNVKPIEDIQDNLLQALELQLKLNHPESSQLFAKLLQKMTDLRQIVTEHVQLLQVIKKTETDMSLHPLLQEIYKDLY

[7] = biological target: T5, Peroxisome proliferator-activated receptor alpha (Mus musculus) (UniProt P23204); assay: Agonist activity at PPARalpha in C57BL/6N mouse assessed as upregulation of Cpt1a gene expression at 10 to 100 uM after 24 hrs by RT-PCR method
T5 sequence (whole entry): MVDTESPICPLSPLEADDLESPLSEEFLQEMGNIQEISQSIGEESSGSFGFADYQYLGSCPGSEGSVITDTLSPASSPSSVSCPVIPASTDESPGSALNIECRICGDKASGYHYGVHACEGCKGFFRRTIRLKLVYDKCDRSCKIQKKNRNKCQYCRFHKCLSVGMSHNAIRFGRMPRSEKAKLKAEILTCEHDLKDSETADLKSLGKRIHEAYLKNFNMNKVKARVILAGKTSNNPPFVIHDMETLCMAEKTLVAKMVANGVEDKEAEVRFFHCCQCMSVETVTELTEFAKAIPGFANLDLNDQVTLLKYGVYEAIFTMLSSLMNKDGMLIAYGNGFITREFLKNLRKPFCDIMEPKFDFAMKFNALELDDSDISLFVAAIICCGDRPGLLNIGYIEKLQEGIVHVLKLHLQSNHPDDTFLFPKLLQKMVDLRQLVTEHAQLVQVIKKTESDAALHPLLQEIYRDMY
How it was run: (§3)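 Mouse 661W cells treated for 24 h; target mRNA quantified by RT-PCR (n = 6). Reported as mean ± S.D.; group differences tested with Student's t-test.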

Homo sapiens = species on record: Homo sapiens; assay: Antimigratory activity in HRCEC after 10 to 24 hrs by wound healing assay; type: functional
How it was run: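 Wound healing (scratch) assay in human retinal capillary endothelial cells, closure assessed at 10 h and 24 h incubation. Performed three times in triplicate; mean ± S.D.; Student's t-test.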

[8] = biological target: T5, Peroxisome proliferator-activated receptor alpha (Mus musculus); assay: Agonist activity at PPARalpha in C57BL/6N mouse assessed as upregulation of Slc25a20 gene expression at 10 to 100 uM after 24 hrs by RT-PCR method; how it was run: as §3
[9] = biological target: T5, Peroxisome proliferator-activated receptor alpha (Mus musculus); assay: Agonist activity at PPARalpha in C57BL/6N mouse assessed as upregulation of Acadm gene expression at 10 to 100 uM after 24 hrs by RT-PCR method; how it was run: as §3
[10] = biological target: T5, Peroxisome proliferator-activated receptor alpha (Mus musculus); assay: Agonist activity at PPARalpha in C57BL/6N mouse assessed as upregulation of PPARalpha protein expression after 24 hrs by Western blot method
How it was run: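 Mouse 661W cells exposed for 24 h. PPARα protein detected by Western blot and quantified by densitometry. Experiments performed three times in triplicate; mean ± S.D.; Student's t-test.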

[11] = biological target: T5, Peroxisome proliferator-activated receptor alpha (Mus musculus); assay: Agonist activity at PPARalpha in C57BL/6N mouse assessed as upregulation of Fabp3 gene expression at 10 to 100 uM after 24 hrs by RT-PCR method; how it was run: as §3
[12] = biological target: T2, Peroxisome proliferator-activated receptor alpha; assay: Agonist activity at PPARalpha (unknown origin) expressed in reporter combo cells after 36 hrs by dual luciferase reporter gene assay; type: cell-based
How it was run: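 Human PPARα luciferase reporter cell line. Luciferase activity was read indirectly as oxyluciferin production. EC50 came from a 10-point dose-response, dosed in triplicate in a single experiment. In the initial screen, agonism was expressed as fold-induction over the DMSO control (n = 3) at 5 and 50 μM.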

CC(C)(Oc1cccc(NCc2ccc(OCc3ccc(Cl)cc3)cc2)c1)C(=O)O
Activity [1]: inactive
Activity [2]: Active

O=C(O)c1cccc(NCc2ccc(OCc3ccc(Cl)cc3)cc2)c1
Activity [1]: Active
Activity [2]: Active

COc1ccc(COc2ccc(CNc3cccc(C(=O)O)c3)c(OCc3ccc(OC)cc3)c2)cc1
EC50 [3]: 5.1 µM
fold change (FC) [4]: 1.1
EC50 [5]: > 100 µM
EC50 [6]: > 100 µM

COc1ccc(COc2ccc(CNc3cccc(C(=O)O)c3)cc2)cc1
Activity [7]: Active
Activity (Homo sapiens): Dose-dependent effect
Activity [8]: Active
EC50 [5]: > 100 µM
Activity [9]: Active
Activity [10]: Dose-dependent effect
EC50 [6]: > 100 µM
Activity [11]: Active

COc1ccc(COc2ccc(CNc3cccc(OC(C)(C)C(=O)O)c3)cc2)cc1
Activity [1]: inactive
Activity [2]: Active
EC50 [5]: 38.6 µM
EC50 [6]: 18.3 µM

O=C(O)c1cccc(NCc2ccc(OCc3ccc(Cl)cc3Cl)cc2)c1
Activity [1]: Active

Cc1c(Cl)ccc2c(C(=O)O)cc(-c3ccccc3)nc12
EC50 [12]: 25 to 50 µM

CC(C)(Oc1cccc(NCc2ccc(OCc3cc(F)cc(F)c3)cc2)c1)C(=O)O
Activity [1]: inactive
Activity [2]: Active

CC(C)(Oc1cccc(NCc2ccc(OCc3ccccc3)cc2)c1)C(=O)O
Activity [1]: inactive
Activity [2]: Active

O=C(O)c1cccc(NCc2ccc(OCc3cc(F)cc(F)c3)cc2)c1
Activity [1]: Active
Activity [2]: Active

O=C(O)c1cccc(NCc2ccc(OCc3ccc([N+](=O)[O-])cc3)cc2)c1
Activity [1]: Active

O=C(O)c1cccc(NCc2ccc(OCc3ccccc3)cc2)c1
Activity [1]: Active
Activity [2]: Active

COc1ccc(COc2ccc(CNc3cccc(OC(C)(C)C(=O)O)c3)c(OCc3ccc(OC)cc3)c2)cc1
EC50 [3]: 2.1 µM
fold change (FC) [4]: 1.4
EC50 [5]: 8.9 µM
EC50 [6]: 5.6 µM
